According to ChEMBL document CHEMBL4371006, “Discovery of N-[4-(Quinolin-4-yloxy)phenyl]benzenesulfonamides as Novel AXL Kinase Inhibitors” (J Med Chem, 2018):
Active and inactive are the calls of the source. No cut-off for these calls is given here.

Key:
[1] = molecular target: Tyrosine-protein kinase Tec (Homo sapiens, UniProt P42680); experiment: Binding affinity to TEC in SILAC-labeled human MDA-MB-231 cells lysate by mass spectrometry based kinAffinity assay; type: subcellular
Method in brief: (§1)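 MDA-MB-231 lysate applied to KinAffinity matrix of immobilized broadband kinase inhibitors at graded densities to obtain BC50 per target. Competition then run with increasing free compound to give CC50; Kd derived by Cheng-Prusoff. Two competition experiments in parallel to check equilibrium, one with lysate pre-incubated with compound before adding matrix. Quantitation by mass spectrometry.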

[2] = molecular target: Serine/threonine-protein kinase SIK3 (Homo sapiens, UniProt Q9Y2K2); experiment: Binding affinity to QSK in SILAC-labeled human MDA-MB-231 cells lysate by mass spectrometry based kinAffinity assay; type: subcellular; method in brief: as §1
Serine/threonine-protein kinase SIK3, sequence (Q9Y2K2 whole entry): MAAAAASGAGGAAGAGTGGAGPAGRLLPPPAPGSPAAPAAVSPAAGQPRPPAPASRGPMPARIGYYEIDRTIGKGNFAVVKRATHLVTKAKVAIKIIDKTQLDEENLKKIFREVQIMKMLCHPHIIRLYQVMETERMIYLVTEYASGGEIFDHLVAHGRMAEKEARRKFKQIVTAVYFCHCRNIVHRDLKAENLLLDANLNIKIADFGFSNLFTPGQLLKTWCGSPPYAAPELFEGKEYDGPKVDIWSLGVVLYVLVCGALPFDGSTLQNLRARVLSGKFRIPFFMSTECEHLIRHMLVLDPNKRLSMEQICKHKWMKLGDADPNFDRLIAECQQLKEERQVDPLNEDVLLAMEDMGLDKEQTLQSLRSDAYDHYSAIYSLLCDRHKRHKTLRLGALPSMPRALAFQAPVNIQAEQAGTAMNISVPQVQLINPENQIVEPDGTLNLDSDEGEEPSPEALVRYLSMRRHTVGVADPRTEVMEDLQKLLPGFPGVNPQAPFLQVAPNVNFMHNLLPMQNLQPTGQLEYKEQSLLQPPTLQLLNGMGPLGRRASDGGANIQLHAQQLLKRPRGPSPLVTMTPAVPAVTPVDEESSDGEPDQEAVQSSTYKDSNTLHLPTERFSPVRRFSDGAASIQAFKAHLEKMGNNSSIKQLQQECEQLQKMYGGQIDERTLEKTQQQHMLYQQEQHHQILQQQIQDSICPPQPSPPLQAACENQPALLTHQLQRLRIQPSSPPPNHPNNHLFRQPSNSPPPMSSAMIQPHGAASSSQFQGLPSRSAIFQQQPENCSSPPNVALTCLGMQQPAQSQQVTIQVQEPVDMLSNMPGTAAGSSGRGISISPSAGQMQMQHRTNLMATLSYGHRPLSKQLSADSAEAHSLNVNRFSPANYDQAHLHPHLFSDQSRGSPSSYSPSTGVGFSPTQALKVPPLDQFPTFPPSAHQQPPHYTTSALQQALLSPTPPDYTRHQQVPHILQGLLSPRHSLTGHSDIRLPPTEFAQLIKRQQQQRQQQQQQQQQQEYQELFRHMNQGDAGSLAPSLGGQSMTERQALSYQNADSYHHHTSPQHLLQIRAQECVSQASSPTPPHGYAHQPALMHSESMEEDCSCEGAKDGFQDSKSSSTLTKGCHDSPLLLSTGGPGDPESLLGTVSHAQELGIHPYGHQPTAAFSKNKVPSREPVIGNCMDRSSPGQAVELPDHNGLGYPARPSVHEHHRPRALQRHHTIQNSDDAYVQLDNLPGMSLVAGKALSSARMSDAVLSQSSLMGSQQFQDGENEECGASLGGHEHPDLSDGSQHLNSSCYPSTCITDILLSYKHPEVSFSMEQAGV

[3] = molecular target: 5-azacytidine-induced protein 2 (Homo sapiens, UniProt Q9H6S1); experiment: Binding affinity to AZI2 in SILAC-labeled human MDA-MB-231 cells lysate by mass spectrometry based kinAffinity assay; type: subcellular
5-azacytidine-induced protein 2, sequence (Q9H6S1 whole entry): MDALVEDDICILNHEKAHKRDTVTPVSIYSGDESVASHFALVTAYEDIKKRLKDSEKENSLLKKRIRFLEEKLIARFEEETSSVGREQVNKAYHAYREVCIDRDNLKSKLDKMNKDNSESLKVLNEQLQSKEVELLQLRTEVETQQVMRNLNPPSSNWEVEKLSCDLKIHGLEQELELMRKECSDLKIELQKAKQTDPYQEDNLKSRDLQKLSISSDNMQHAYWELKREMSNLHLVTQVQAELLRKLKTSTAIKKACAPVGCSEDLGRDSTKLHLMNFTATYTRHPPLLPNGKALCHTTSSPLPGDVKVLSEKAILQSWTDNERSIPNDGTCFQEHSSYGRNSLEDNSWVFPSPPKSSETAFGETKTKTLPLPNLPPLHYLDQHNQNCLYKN
Method in brief: (§2)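 Chemical proteomics: MDA-MB-231 lysate bound to matrix of immobilized broad kinase inhibitors at several densities (BC50), then competed with increasing free compound (CC50); proteins quantified by mass spectrometry, Kd via Cheng-Prusoff. Two competition formats run in parallel to check equilibrium.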

[4] = Antitumor activity against AXL expressing mouse MXT cells allografted in mouse assessed as prolongation of survival time at 5 to 15 mg/kg, ip qd administered 21 consecutive days; type: functional; conditions: read-out: MED
Method in brief: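 MXT mammary tumour cells implanted subcutaneously and staged to about 125 mm3. Dosing then began: once daily ip for 21 consecutive days, at 5 or 15 mg/kg, alongside a vehicle group, with 7 animals per group. Survival in days was recorded for each animal and given as mean ± SD, and as T/C% against the vehicle group (vehicle = 100%).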

[5] = Toxicity in mouse allografted with AXL expressing mouse MXT cells assessed as morbidity at 15 mg/kg, ip qd administered 21 consecutive days; type: organism-based; conditions: in vivo
[6] = molecular target: Mitogen-activated protein kinase kinase kinase kinase 4 (Homo sapiens, UniProt O95819); experiment: Binding affinity to MAP4K4 in SILAC-labeled human MDA-MB-231 cells lysate by mass spectrometry based kinAffinity assay; type: subcellular; method in brief: as §2
Mitogen-activated protein kinase kinase kinase kinase 4, sequence (O95819 whole entry): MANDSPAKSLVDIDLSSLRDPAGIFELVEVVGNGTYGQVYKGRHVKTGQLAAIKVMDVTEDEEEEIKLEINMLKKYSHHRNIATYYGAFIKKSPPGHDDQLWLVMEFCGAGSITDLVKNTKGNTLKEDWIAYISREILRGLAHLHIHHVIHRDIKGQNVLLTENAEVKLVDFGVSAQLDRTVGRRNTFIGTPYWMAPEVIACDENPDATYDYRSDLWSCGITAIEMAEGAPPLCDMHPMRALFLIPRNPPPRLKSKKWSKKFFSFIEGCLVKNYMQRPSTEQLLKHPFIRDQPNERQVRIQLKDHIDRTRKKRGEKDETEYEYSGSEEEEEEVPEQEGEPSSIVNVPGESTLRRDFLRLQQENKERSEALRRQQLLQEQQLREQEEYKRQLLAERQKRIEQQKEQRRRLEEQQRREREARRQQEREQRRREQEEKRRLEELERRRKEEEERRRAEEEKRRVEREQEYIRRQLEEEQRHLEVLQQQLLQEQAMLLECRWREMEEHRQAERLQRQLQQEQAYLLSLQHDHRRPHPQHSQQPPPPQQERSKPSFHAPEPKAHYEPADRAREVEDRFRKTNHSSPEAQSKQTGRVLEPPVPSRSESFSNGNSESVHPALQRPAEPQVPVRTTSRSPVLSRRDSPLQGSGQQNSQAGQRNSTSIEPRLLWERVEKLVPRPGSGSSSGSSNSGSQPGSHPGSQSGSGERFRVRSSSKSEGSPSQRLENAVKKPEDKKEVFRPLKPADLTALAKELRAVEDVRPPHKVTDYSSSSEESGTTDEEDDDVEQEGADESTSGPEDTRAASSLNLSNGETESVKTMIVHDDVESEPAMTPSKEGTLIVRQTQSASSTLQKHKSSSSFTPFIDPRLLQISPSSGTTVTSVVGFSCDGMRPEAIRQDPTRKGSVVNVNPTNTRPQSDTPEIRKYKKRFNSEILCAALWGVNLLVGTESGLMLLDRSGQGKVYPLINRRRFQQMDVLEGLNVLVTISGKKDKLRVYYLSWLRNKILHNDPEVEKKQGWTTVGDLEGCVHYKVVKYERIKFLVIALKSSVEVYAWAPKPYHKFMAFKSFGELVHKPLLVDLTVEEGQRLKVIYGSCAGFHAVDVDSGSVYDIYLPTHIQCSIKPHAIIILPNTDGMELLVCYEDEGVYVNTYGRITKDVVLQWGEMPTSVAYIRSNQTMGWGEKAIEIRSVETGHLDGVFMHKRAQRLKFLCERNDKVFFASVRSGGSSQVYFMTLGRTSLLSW

[7] = molecular target: Tyrosine-protein kinase CSK (Homo sapiens, UniProt P41240); experiment: Inhibition of CSK (unknown origin) using fluorescence labeled peptide as substrate at 10 uM by IMAP assay
Tyrosine-protein kinase CSK, sequence (P41240 2-450 limits assumed): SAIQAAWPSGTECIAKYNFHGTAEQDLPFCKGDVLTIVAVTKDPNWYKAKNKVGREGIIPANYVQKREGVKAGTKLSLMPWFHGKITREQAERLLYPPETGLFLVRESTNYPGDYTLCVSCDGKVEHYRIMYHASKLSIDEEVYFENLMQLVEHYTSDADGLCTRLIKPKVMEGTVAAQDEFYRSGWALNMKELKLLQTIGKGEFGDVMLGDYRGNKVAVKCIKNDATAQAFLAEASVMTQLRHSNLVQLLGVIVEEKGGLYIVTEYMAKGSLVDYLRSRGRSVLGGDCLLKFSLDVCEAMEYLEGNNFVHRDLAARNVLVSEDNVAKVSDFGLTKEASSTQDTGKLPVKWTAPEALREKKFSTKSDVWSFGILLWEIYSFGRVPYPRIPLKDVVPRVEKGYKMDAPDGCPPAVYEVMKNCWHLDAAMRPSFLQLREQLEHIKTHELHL
Method in brief: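 IMAP fluorescence-polarization kinase assay at 10 µmol/L compound, run in triplicate by a contract lab. A fluorescently labeled substrate peptide is phosphorylated, then nanoparticles carrying trivalent metal bind the phosphopeptide and slow its rotation. Read-out is fluorescence polarization, expressed as percent inhibition.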

[8] = molecular target: Tyrosine-protein kinase SYK (Homo sapiens) (UniProt P43405); experiment: Inhibition of SYK (unknown origin) using fluorescence labeled peptide as substrate at 10 uM by IMAP assay
Method in brief: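 Kinase selectivity profiling, run by a contract lab, with the test compound at 10 µmol/L in triplicate. In the IMAP format, the kinase phosphorylates a fluorescently labelled substrate peptide in solution. A binding solution of trivalent metal-based nanoparticles is then added to capture the phosphopeptide, and the drop in rotational speed is read as fluorescence polarization. Results are given as percent inhibition of each kinase.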

[9] = molecular target: Insulin receptor (Homo sapiens) (UniProt P06213); experiment: Inhibition of INSR (unknown origin) using fluorescently-labeled peptide as substrate at 10 uM by IMAP fluorescence polarization assay
Insulin receptor (Homo sapiens), sequence (P06213 28-758 limits assumed): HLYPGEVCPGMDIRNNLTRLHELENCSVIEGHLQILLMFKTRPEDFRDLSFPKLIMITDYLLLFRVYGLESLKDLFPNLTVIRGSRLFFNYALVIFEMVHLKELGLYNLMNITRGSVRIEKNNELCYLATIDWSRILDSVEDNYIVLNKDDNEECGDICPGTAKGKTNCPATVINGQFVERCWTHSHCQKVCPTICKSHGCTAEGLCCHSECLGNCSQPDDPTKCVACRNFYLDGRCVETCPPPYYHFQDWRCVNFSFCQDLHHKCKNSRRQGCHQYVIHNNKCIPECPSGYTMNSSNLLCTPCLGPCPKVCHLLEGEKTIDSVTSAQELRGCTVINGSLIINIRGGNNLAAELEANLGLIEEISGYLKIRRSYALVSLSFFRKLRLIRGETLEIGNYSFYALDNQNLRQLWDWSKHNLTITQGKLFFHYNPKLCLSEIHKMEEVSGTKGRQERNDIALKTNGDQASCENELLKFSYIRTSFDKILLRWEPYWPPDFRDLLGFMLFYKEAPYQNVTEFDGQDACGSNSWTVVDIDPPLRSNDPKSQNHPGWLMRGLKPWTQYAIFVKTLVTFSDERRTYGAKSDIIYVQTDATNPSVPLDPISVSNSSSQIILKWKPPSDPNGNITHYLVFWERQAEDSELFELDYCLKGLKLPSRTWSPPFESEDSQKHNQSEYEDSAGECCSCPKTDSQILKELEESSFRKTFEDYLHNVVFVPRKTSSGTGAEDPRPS
Insulin receptor (Homo sapiens), sequence (P06213 763-1382 limits assumed): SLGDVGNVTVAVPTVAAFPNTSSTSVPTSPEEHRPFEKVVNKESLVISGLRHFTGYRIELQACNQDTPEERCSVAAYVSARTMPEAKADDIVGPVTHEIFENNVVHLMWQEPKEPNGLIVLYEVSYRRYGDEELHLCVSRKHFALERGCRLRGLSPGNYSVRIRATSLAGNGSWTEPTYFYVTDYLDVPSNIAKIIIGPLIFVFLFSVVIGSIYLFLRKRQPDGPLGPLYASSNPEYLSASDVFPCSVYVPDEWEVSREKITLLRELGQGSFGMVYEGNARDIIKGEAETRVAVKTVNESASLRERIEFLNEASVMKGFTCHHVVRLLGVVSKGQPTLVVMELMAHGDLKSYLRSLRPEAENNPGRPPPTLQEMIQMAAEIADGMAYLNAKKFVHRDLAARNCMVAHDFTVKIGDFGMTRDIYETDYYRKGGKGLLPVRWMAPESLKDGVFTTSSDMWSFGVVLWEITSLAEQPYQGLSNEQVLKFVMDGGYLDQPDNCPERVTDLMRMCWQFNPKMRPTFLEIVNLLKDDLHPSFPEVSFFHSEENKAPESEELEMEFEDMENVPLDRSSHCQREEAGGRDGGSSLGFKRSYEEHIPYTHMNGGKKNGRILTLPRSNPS

For `COc1cc2c(Oc3ccc(NS(=O)(=O)c4c(F)cccc4F)cc3F)ccnc2cc1OCCCN1CCN(C)CC1`, the “Kd(free)” value [1] was over 3.674 µM, the “Kd(free)” value [2] was 7.63 µM and the “Kd(free)” value [3] was 2.982 µM.

In the case of `COc1cc2c(Oc3ccc(NS(=O)(=O)c4cc(F)ccc4F)cc3F)ccnc2cc1OCCCN1CCCC(C)C1` (centres undefined), the minimal effective dose [4] is reported as 5 mg/kg and the Activity [5] is reported as “Non-Toxic”.

In the case of `COc1cc2c(Oc3ccc(NS(=O)(=O)c4cc(F)ccc4F)cc3F)ccnc2cc1OCCCN1CCN(C)CC1`, the “Kd(free)” value [6] is reported as 3.75 µM.

In the case of `COc1cc2c(Oc3ccc(NS(=O)(=O)c4ccccc4C(F)(F)F)cc3F)ccnc2cc1OCCCN1CCN(C)CC1`, the inhibition [7] is reported as “Active”, the inhibition [8] is reported as “Active” and the inhibition [9] is reported as “Active”.
